Compound activity as filed in PubChem.
An excerpt weighted towards active compounds, which were near 10% of everything screened.
Lmaj promast: inhibitors of Leishmania major promastigote growth | Leishmania major promastigotes, resazurin fluorescence viability | inhibition, % at 10 µM | actives 9% (n = 200,000) | AID 1063; in the data active means inhibition above about 50%;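 further: promastigotes grown with compound for 44 hours at 28 °C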
PMI activator: activators of human phosphomannose isomerase; P34949; purified human PMI, coupled resazurin fluorescence, 20 min; active compounds read high; 1 = vehicle control, 0 substrate-free wells; activation factor at 20 µM; actives 0.005% (n = 190,000); AID 1214;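 active means activation factor of 2 or more at 20 µM, relative to plate controls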
Target sequence (P34949 whole entry, looked up): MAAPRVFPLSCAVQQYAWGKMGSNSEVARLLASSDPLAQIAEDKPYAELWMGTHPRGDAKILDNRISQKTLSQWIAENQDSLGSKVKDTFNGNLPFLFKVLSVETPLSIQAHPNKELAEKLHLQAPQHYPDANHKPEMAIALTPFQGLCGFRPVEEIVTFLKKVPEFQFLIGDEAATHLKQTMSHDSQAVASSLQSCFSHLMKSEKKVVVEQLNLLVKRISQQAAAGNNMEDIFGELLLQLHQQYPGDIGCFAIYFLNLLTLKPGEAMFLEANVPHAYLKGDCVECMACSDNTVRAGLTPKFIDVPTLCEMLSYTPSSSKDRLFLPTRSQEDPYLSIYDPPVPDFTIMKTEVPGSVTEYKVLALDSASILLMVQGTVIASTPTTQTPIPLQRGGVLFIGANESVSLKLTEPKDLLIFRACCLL
WT yeast gro inh: growth inhibition of WT yeast, mitochondrial fusion screen; mitochondrial fusion phenotypic screen, WT strain; inhibition, % at 10 µM; actives 2.1% (n = 190,000); AID 1362; in the data active means inhibition above about 58%; tested in S. cerevisiae
Diaphorase act: activates diaphorase or chemically reduces, flagging diaphorase assay artifacts; Diaphorase/resazurin coupled assay, resorufin fluorescence, 16 min; active compounds read high; 1 = vehicle wells, 0 = NADH-free wells; activation factor at 20 µM; actives 0.005% (n = 190,000);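 active means diaphorase activity raised at least twofold by the compound at 20 µM; inactive means activation factor below 2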
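Assay system: bacterial diaphorase enzyme (C. kluyveri) / Input: enzyme 0.07 U/mL final / Medium: 50 mM HEPES pH 7.4 with 4.542 mM MgCl2, 0.005% Tween 20 / Doses: single compound dose of 20 µM, 1% DMSO final / Incubation: 16 min enzyme reaction, ambient temperature / Signal: fluorescence, excitation 544 nm and emission 590 nm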
PMI act satM6P: increases human PMI activity with near-saturating mannose 6-phosphate; coupled PMI enzyme assay, resazurin fluorescence, 20 min; active compounds read high; 1 = untreated enzyme, 0 = substrate-free blank; activation factor at 20 µM; actives 0.34% (n = 190,000);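 active means activation factor of 2 or more at 20 µM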
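Test system: human phosphomannose isomerase with PGI, G6PDH, diaphorase coupling enzymes; Amount: PMI at 15 ng/mL final; Reagent: Mannose-6-phosphate 1.0 mM (near-saturating) plus 0.22 mM NADP+; Timing: 20 min, room temperature; Technique: resorufin fluorescence at Ex 544/Em 590 nm; Dosing: 20 µM single dose.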
* hit, by the source's call; nt = no result shown.

SMILES	Lmaj promast	PMI activator	WT yeast gro inh	Diaphorase act	PMI act satM6P
Cc1oc2c(cc(NS(=O)(=O)c3ccc4c5c(cccc35)C(=O)N4)c3ccccc32)c1C(=O)OC(C)C	58*	0.8	-8	0.7	0.5
CC(NC(=S)Nc1ccccc1C(F)(F)F)C1CC2CCC1C2 (centres undefined)	35	0.9	28	0.8	1
COc1cc(CNCCc2ccccc2)cc(Br)c1OCC(=O)Nc1ccccc1C	100*	1	68	1.1	0.9
CN(CCc1ccccn1)C(=O)CCC1CCCN(C(=O)c2n[nH]c3c2CCCC3)C1 (centres undefined)	-5	1	-18	1.2	1.1
CC(C)OC(=O)CCCNc1ccc([N+](=O)[O-])cc1[N+](=O)[O-]	-4	1	3	0.9	1.1
COc1cccc(CNC(=O)CCC2CCCN(C(=O)c3ccc(OC)c(F)c3)C2)c1 (centres undefined)	-5	1	0	0.8	0.9
O=C(O)CCNC(=O)c1ccc(Br)o1	-9	1.1	-13	1.2	1.1
O=C1c2cccc3cccc(c23)C(=O)N1CCN1CCN(CC(O)COc2ccc3ccccc3c2)CC1 (centres undefined)	81*	0.9	99	1.2	1
CCC(C)OC(=O)C[N+](C)(C)CCOC1CC2CCC1(C)C2(C)C (centres undefined)	96*	1	-2	0.9	0.9
O=C(Nc1ccccc1)N1CC=C(c2ccc(F)cc2)CC1	85*	0.8	0	0.8	0.9
O=[N+]([O-])c1cc(S(=O)(=O)N2CCCC2)ccc1NCCCN1CCOCC1	20	1	16	1.1	1.1
CCOC(=O)c1c(-c2ccccc2Cl)csc1NC(=O)CSc1nc(C)cc(=O)[nH]1	-10	0.9	51	0.8	0.9
COC(=O)c1cc(=O)n(CCc2ccc(OC)cc2)c(=Nc2ccc(F)c(Cl)c2)s1	100*	1	6	0.8	0.9
O=C(O)CCC(=O)Nc1ccc(Sc2ccc([N+](=O)[O-])cc2)cc1	51*	1	-19	1	1.1
COc1ccc(CCNC(=O)COC(=O)c2ccc(N3CCCC3=O)cc2)cc1OC	0	1	11	0.9	1
CN(C)c1ccc(C(CNS(=O)(=O)c2ccc(F)cc2)c2c[nH]c3ccccc23)cc1 (centres undefined)	79*	0.9	30	0.7	1.2
CCCCn1c(-c2csc(C(C)C)c2)n[nH]c1=S	-6	0.9	65*	0.8	0.9
C=CCc1cc(Cl)ccc1OCCCNC(C)C	100*	0.9	12	0.9	0.9
CCOC(=O)Nc1sc2c(c1C(=O)OCC)CCC2	3	0.8	-3	0.9	0.9
O=C(Nc1cccn(Cc2ccc(F)cc2)c1=O)NC1CCCCC1	83*	1.1	10	0.9	0.9
Cc1ccc(NC(=O)c2cc(C(=O)c3cc(Cl)ccc3O)cn(-c3ccc(C)cc3)c2=O)cc1	99*	1	31	0.8	1
O=C1c2cccc3cccc(c23)C(=O)N1CCN1CCN(C(=S)Nc2ccccc2)CC1	95*	1	15	0.8	1
CCOc1ccc(C(=O)NC(=S)Nc2ccc(NC(=O)c3ccco3)c(C)c2)cc1[N+](=O)[O-]	-7	1	9	0.9	1.1
COc1cc(/C=C(\C#N)c2nc3ccccc3[nH]2)ccc1OC(=O)c1ccco1	13	0.9	28	0.9	1
Cc1ccc(NC(=O)c2ccccc2NS(=O)(=O)c2ccc(Cl)s2)cc1S(=O)(=O)N1CCOCC1	-4	1	7	0.7	1
SMILES	Lmaj promast	PMI activator	WT yeast gro inh	Diaphorase act	PMI act satM6P
CCOC(=O)c1oc2ccc(CNC3CCCCC3)c(Cl)c2c1C	96*	0.9	10	0.9	0.9
Cc1cccc(N(C)C(=S)Oc2ccc3ccccc3c2)c1	-2	0.9	62*	0.9	1
O=S(=O)(c1ccccc1)N(CC1CO1)c1cccc2ccccc12 (centres undefined)	21	0.9	8	0.8	0.8
Nc1c(-c2ccccc2)c(CSc2nc3ccccc3[nH]2)nn1-c1cccc(Cl)c1	98*	0.9	71*	1	0.9
C=CCN1C(=O)C(Cc2ccccc2)SC1=Nc1ccc(C(=O)O)cc1 (centres undefined)	21	0.9	-6	0.9	0.9
CC(=O)c1ccc2noc(-c3ccc(F)cc3)c2c1	-6	1.7	0	0.9	2.1*
Cn1c(Oc2ccc3c(c2)OCO3)nc2c1c(=O)n(Cc1ccccc1)c(=O)n2C	-1	0.9	98*	0.8	0.9
Cc1cc2nc(C)c3c(n2n1)CCC3	-13	1.1	-19	1	1.1
COc1ccc(OCC(=O)N2c3ccc(C)cc3C3CN(C)CCC32)cc1 (centres undefined)	2	1	-5	0.9	1
CCc1cccc(CC)c1-n1c(SCC(=O)N2CCc3ccccc3C2)nnc1-c1cccnc1	99*	1	0	0.8	1
CCOc1ccc(S(=O)(=O)NCCC(=O)OCC(=O)N2CC(=O)Nc3ccccc32)cc1	-6	1	-15	0.9	1
O=C(COc1ccc(Cl)cc1)NCc1nnc(SCC(=O)Nc2ccccc2F)o1	6	1	1	0.9	1
CN1C(=O)C2(OCC(COc3ccc(Cl)cc3)O2)c2ccccc21 (centres undefined)	4	0.8	13	0.7	0.8
Cc1ccccc1C(=O)/C(C#N)=N/Nc1c(C)n(C)n(-c2ccccc2)c1=O	26	1.3	1	0.8	1.9
COC(=O)C(NC(=O)COc1ccccc1)(Nc1nc2c(s1)CCCC2)C(F)(F)F (centres undefined)	65*	0.8	27	0.8	0.8
CCOC(=O)c1oc2ccc(CNCCO)c(Cl)c2c1C	97*	1	-15	0.9	1.1
CCOC(=O)c1sc2nc3c(SCCC#N)cc(C(=O)c4cc(F)ccc4O)cn3c(=O)c2c1C	63*	0.9	-4	0.8	0.6
Cc1cc(C)cc(NC(=S)NC2CC3CCC(C2)N3Cc2ccco2)c1 (centres undefined)	90*	1	79*	0.9	1
O=C(NCc1ccncc1)C(=O)NCC(c1ccco1)N1CCN(c2ccccc2F)CC1 (centres undefined)	52*	0.9	3	0.9	1
O=C(NCC1CCN(c2ccc(S(=O)(=O)N3CCOCC3)cc2)CC1)c1cccc(Cl)c1	97*	0.9	-7	0.8	0.9
O=[N+]([O-])c1ccc2c(c1)C(N1CCOCC1)/C(=C/COc1ccc(Cl)cc1Cl)O2 (centres undefined)	10	0.8	30	0.7	0.8
COC(=O)[C@@]1(Cc2ccc(F)cc2)[C@H]2c3cc(C(=O)N(C)C)n(C[C@H](O)CO)c3C[C@H]2CN1C(=O)c1ccccc1	0	0.9	2	0.8	0.9
CCOC(=O)C1CCN(Cc2cccc(OC)c2)CC1	90*	0.9	8	0.8	0.9
CCOC(=O)C1CCN(C(=O)CSc2nccc(C)n2)CC1	-2	1.1	-8	1	1.1
Cc1ccc(S(=O)(=O)N2CCC(=O)N(C(COCc3cccc(C(F)(F)F)c3)Cc3ccccc3)CC2)cc1 (centres undefined)	0	0.9	0	0.8	0.8
Cc1c(Cl)c([N+](=O)[O-])nn1CC(=O)N1CCN(Cc2ccccc2)CC1	0	1.1	-5	1	1.1
OCCN1CCN(Cc2cccc(Oc3ccc(Cl)cc3)c2)CC1	99*	1	13	0.9	1
O=C(CCl)c1ccc2c(c1)CCN2C(=O)C1CC1	100*	1.3	14	1.2	1.2
